Test results as given in publication PMC7609460 (Heliyon, 2020).

Columns and labels:
Format in all cases: cell-based
[1] = tested on: U87MG.ΔEGFR glioblastoma cells; test: Resazurin reduction assay; conditions: for IC50: 72 h; for Degree of resistance: ratio IC50 U87MG.ΔEGFR / IC50 U87MG
Outline: (§1)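 Resazurin reduction read after 72 h at 37 °C in humidified 5% CO2; fluorescence at 544 nm excitation and 590 nm emission. Test samples were dissolved in DMSO (final ≤0.1%). IC50 is the concentration that gives 50% inhibition of proliferation, derived by linear regression. Degree of resistance is IC50 in the resistant line divided by IC50 in its parental line. Selectivity index is IC50 in AML12 divided by IC50 in HepG2.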

CCRF-CEM leukemia cells = test: Resazurin reduction assay; conditions: Homo sapiens, 72 h
Outline: as §1

[2] = tested on: CEM/ADR5000 leukemia cells (P-glycoprotein-overexpressing); test: Resazurin reduction assay; conditions: for IC50: Homo sapiens, ADR5000, 72 h; for Degree of resistance: ratio IC50 CEM/ADR5000 / IC50 CCRF-CEM
Outline: as §1

U87MG glioblastoma cells = test: Resazurin reduction assay; conditions: Homo sapiens, U-87 MG, 72 h
Outline: as §1

[3] = tested on: MDA-MB-231-pcDNA breast adenocarcinoma cells; test: Resazurin reduction assay; conditions: 72 h
Outline: as §1

normal AML12 hepatocytes = test: Resazurin reduction assay; conditions: for IC50: Mus musculus, AML12, 72 h; for Selectivity index: ratio IC50 AML12 hepatocytes / IC50 HepG2
Outline: as §1

[4] = tested on: HepG2 hepatocarcinoma cells; test: Resazurin reduction assay; conditions: Homo sapiens, HepG2, 72 h
Outline: as §1

[5] = tested on: MDA-MB-231-BCRP breast adenocarcinoma cells; test: Resazurin reduction assay; conditions: for IC50: MDA-MB-231/BCRP, 72 h
Outline: as §1

[6] = tested on: HCT116 (p53+/+) colon cancer cells; test: Resazurin reduction assay; conditions: Homo sapiens, HCT-116, 72 h
Outline: as §1

[7] = tested on: HCT116 (p53-/-) colon adenocarcinoma cells; test: Resazurin reduction assay; conditions: for IC50: Homo sapiens, HCT-116, 72 h; for Degree of resistance: ratio IC50 HCT116 (p53-/-) / IC50 HCT116 (p53+/+)
Outline: as §1

CCRF-CEM cells [8] = test: Cell cycle distribution by flow cytometry; conditions: 24 h treatment
Outline: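 CCRF-CEM cells (1×10^6) were treated for 24 h under standard culture conditions with various concentrations of test sample, or with DMSO (0.1% final) as control. Cell-cycle phases were read by flow cytometry from propidium iodide fluorescence of individual nuclei. At least three independent experiments, each with three repetitions.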

CCRF-CEM cells [9] = test: Flow cytometric analysis of ROS production; conditions: 24 h, 50 μM, non-treated cells 0.6%

COc1cc(-c2cc(=O)c3c(O)cc(O[C@@H]4O[C@H](CO)[C@@H](O)[C@H](O)[C@H]4O)cc3o2)ccc1O [Compound 3, chrysoeriol-7-O-β-D-glucopyranoside]
IC50 [1]: 21.1 ± 0.92 µM | IC50 (CCRF-CEM leukemia cells): 20.8 ± 1.76 µM | IC50 [2]: 18.7 ± 1.25 µM | Degree of resistance [2]: 0.90 | IC50 (U87MG glioblastoma cells): 24.9 ± 2.19 µM | IC50 [3]: > 100 µM | IC50 (normal AML12 hepatocytes): > 100 µM | Selectivity index (normal AML12 hepatocytes): > 2.92 | IC50 [4]: 34.2 ± 2.86 µM | IC50 [5]: > 100 µM | IC50 [6]: 30.7 ± 4.04 µM | IC50 [7]: 28.4 ± 1.72 µM

O=c1cc(-c2ccc(O)cc2)oc2cc(O[C@@H]3O[C@H](CO)[C@@H](O)[C@H](O)[C@H]3O)cc(O)c12 [Compound 4, Apigenin-7-O-β-D-glucopyranoside]
IC50 [1]: > 100 µM | IC50 (CCRF-CEM leukemia cells): 10.4 ± 1.17 µM | IC50 [2]: > 100 µM | Degree of resistance [2]: > 9.62 | IC50 (U87MG glioblastoma cells): > 100 µM | IC50 [3]: > 100 µM | IC50 (normal AML12 hepatocytes): > 100 µM | IC50 [4]: > 100 µM | IC50 [5]: > 100 µM | IC50 [6]: > 100 µM | IC50 [7]: > 100 µM

O=c1cc(-c2ccc(O)c(O)c2)oc2cc(O)cc(O)c12 [Compound 6, luteolin]
IC50 [1]: 18.9 ± 1.06 µM | Degree of resistance [1]: 0.83 | IC50 (CCRF-CEM leukemia cells): 11 ± 0.97 µM | IC50 [2]: 27 ± 1.29 µM | Degree of resistance [2]: 2.46 | IC50 (U87MG glioblastoma cells): 22.7 ± 2.2 µM | IC50 [3]: > 100 µM | IC50 (normal AML12 hepatocytes): > 100 µM | Selectivity index (normal AML12 hepatocytes): > 3.45 | IC50 [4]: 29 ± 1.77 µM | IC50 [5]: > 100 µM | IC50 [6]: 28.3 ± 1.07 µM | IC50 [7]: 30.4 ± 2.55 µM | Degree of resistance [7]: 1.07

COc1cccc2c1C(=O)c1c(O)c3c(c(O)c1C2=O)C[C@@](O)(C(=O)CO)C[C@@H]3O[C@H]1C[C@H](N)[C@H](O)[C@H](C)O1 [Doxorubicin, reference compound]
IC50 [1]: 0.98 ± 0.07 µM | Degree of resistance [1]: 3.79 | IC50 (CCRF-CEM leukemia cells): 0.02 µM | IC50 (U87MG glioblastoma cells): 0.26 ± 0.03 µM | cell cycle arrest phase (CCRF-CEM cells [8]): S and G2/M phase arrest | IC50 [3]: 0.13 ± 0.01 µM | IC50 (normal AML12 hepatocytes): 52.9 ± 4.09 µM | IC50 [4]: 4.56 ± 0.48 µM | IC50 [5]: 0.79 ± 0.08 µM | Degree of resistance ([5]; ratio IC50 MDA-MB-231-BCRP / IC50 MDA-MB-231-pcDNA): 6.14 | IC50 [7]: 1.78 ± 0.08 µM | Degree of resistance [7]: 3.73

OO [H2O2, Hydrogen peroxide]
ROS levels (CCRF-CEM cells [9]): 94.30%
